Here are results for 9 molecules from ChEMBL document CHEMBL1152520.

Experiment [1] can be described thus: Inhibition of LPS-induced AP1 transcriptional activation expressed in mouse RAW264.7 cells assessed as AP1 activity at 10 uM treated after LPS challenge measured after 24 hrs by luciferase reporter gene assay relative to control. (In general: In a reporter assay the amount or activity of a reporter protein is the signal.)
A further experiment deals with RAW264.7. Put plainly: Inhibition of LPS-induced NF-kappaB transcriptional activation expressed in mouse RAW264.7 cells assessed as NF-kappaB activity at 10 uM treated after LPS challenge measured after 24 hrs by luciferase reporter gene assay relative to control. In kind it is cell-based. Put shortly: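 RAW 264.7 cells, about 1 10^5 per well, were seeded 24 h before co-transfection (lipofectamine plus) with pAP-1-Luc or pNF-κB-Luc plus the pGL-hRluc internal control. At 48 h post-transfection, E. coli 0111:B4 LPS (100 ng/mL final) was added for 6 h. Compound in DMSO (10 µM final) was then added and cells were harvested 24 h later. Dual-luciferase readout: firefly/Renilla ratio expressed as multiples of the untreated control, mean SEM, n = 3. Paired Student's t-test.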

Regarding `CC1=CC[C@@H]2[C@](CC#N)(CC[C@H]3[C@@]2(C)CCC[C@@]3(C)C(=O)O)C1`, the Activity in experiment [1] turned out to be 2.22. For the same molecule, the luciferase ratio in the experiment on RAW264.7 turned out to be 0.18.

With `C[C@@]12CC[C@@H]3[C@@](CC[C@H]4[C@@]3(C)CCC[C@@]4(C)C(=O)O)(CC(=O)N1)C2`, in experiment [1], the Activity was determined as 3.19. Also, in the experiment on RAW264.7, the luciferase ratio stood at 0.15.

With `C[C@@]12CC[C@H]3[C@]4(C)CCC[C@@](C)(C(=O)O)[C@H]4C[C@H](O)[C@]3(C/C1=N\O)C2`, the Activity in experiment [1] came out at 2.69. For the same molecule, the luciferase ratio in the experiment on RAW264.7 was found to be 0.16.

For `C[C@@]12CC[C@@H]3[C@@](CC[C@H]4[C@@]3(C)CCC[C@@]4(C)C(=O)O)(CC(=O)O1)C2`, in experiment [1], the Activity came out at 2.38. In addition, in the experiment with RAW264.7, the luciferase ratio was 0.2.

On to `C[C@@]12CC[C@@H]3[C@@](CC[C@H]4[C@@]3(C)[C@@H](O)CC[C@@]4(C)C(=O)O)(C/C1=N\O)C2`, for which the Activity in experiment [1] stood at 3.52. Further, in the experiment on RAW264.7, the luciferase ratio worked out at 0.13.

Regarding `CC1=C[C@@]2(CC#N)CC[C@H]3[C@@](C)(CCC[C@@]3(C)C(=O)O)[C@@H]2CC1`, the Activity in experiment [1] came out at 2.85. Further, the luciferase ratio in the experiment on RAW264.7 was 0.22.

On to `C[C@@]12CC[C@@H]3[C@@](C/C1=N\O)(C2)[C@@H](O)C[C@H]1[C@@]3(C)[C@@H](O)CC[C@@]1(C)C(=O)O`, for which the Activity in experiment [1] is 3.37. Further, the luciferase ratio with RAW264.7 worked out at 0.26.

As for `C[C@@]12CC[C@@H]3[C@@](CC[C@H]4[C@@]3(C)CCC[C@@]4(C)C(=O)O)(C/C1=N\O)C2`, in experiment [1], the Activity is 4.87. Besides, in the experiment with RAW264.7, the luciferase ratio is 0.15.

Take `C[C@@]12CC[C@@H]3[C@@](CC1=O)(C2)[C@@H](O)C[C@H]1[C@@]3(C)[C@@H](O)CC[C@@]1(C)C(=O)O`: the Activity in experiment [1] came to 2.98. The luciferase ratio in the experiment on RAW264.7 amounted to 0.16.
